For data set [1], the system named is Human immunodeficiency virus 1. Kind of data set: Antiviral activity against on HIV1 3b infected C8166 cells assessed as syncytial cell formation after 3 days. The following applies: Human immunodeficiency virus 1, 3b, C8166, 72 h. The format is functional, organism-based. The procedure, abridged:
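C8166 cells (8 × 10^5/mL) seeded with serial concentrations of compound, then infected with HIV-1 IIIB at 1300 TCID50/well; 3 days at 37 °C, 5% CO2. Syncytia (multinucleated giant cells) counted per well under inverted microscope; percent inhibition of syncytium formation versus untreated infected controls gives EC50.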

Data set [2] can be described thus: Selectivity index, ratio of CC50 for C8166 cells to IC50 for HIV1 infected C8166 cells. The format is functional. The procedure, abridged:
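Therapeutic index computed as CC50 (MTT viability of uninfected C8166, 72 h) divided by EC50 (inhibition of HIV-1 IIIB syncytium formation in C8166, 3 days), both run in parallel.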

A short description of data set [3]: Cytotoxicity against C8166 cells by MTT method. In kind it is cell-based. The conditions noted are these: human. Put shortly:
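Uninfected C8166 cells (4 × 10^5/mL) exposed to graded compound concentrations for 72 h at 37 °C, 5% CO2. Supernatant removed, MTT (5 mg/mL stock in PBS) added for 4 h, formazan dissolved in 50% DMF–20% SDS, absorbance read at 595/630 nm. CC50 (50% loss of viable cells) taken from dose-response curve.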

Turning to `COc1cc([C@H]2O[C@H](c3cc(OC)c4c(c3)OCO4)[C@@H](COC(C)=O)[C@@H]2CO)cc(OC)c1O`, in data set [1], the EC50 (commonly the midpoint of the concentration-response curve) came to 49.8 µM. Also, the “Ratio CC50/EC50” value in data set [2] was 4.6. For the same compound, half-maximal cytotoxicity in data set [3] (CC50) was put at 229 µM.
The corresponding values for `COc1cc(C(c2cc(OC)c(OC)c(OC)c2)C2COC(=O)C2C)cc(O)c1OC` (stereo not drawn) are 27.3 µM, 5.1 and 140 µM.
The corresponding values for `COc1cc(C(c2cc(OC)c3c(c2)OCO3)[C@@H]2COC(=O)[C@H]2C)cc2c1OCO2` [PEPEROMIN A] are 5.3 µM, 8.2 and 43.2 µM.
In the same order, the values of `COc1cc([C@@H](c2cc(OC)c3c(c2)OCO3)[C@@H]2COC(=O)[C@H]2C)cc(OC)c1OC` [PEPEROMIN B] are 5.4 µM, 9.1 and 49.1 µM.
Turning to `COc1cc(C(c2cc(OC)c(OC)c(OC)c2)[C@@H]2COC(=O)[C@H]2C)cc(OC)c1OC` [PEPEROMIN C], the EC50 in data set [1] worked out at 42.6 µM. The “Ratio CC50/EC50” value in data set [2] worked out at 4.5. Further, half-maximal cytotoxicity in data set [3] (CC50) was put at 192 µM.
Regarding `Cc1cn([C@H]2C[C@H](N=[N+]=[N-])[C@@H](CO)O2)c(=O)[nH]c1=O` [ZIDOVUDINE], the EC50 in data set [1] turned out to be 0.017 µM. For the same compound, the Ratio CC50/EC50 in data set [2] was above 100000. Further, the CC50 – broadly, the concentration at which the toxic effect on the cells reaches its halfway point – in data set [3] is 4550 µM.

For the origin of these results see ChEMBL document CHEMBL1142103, “Bioactive lignans from Peperomia heyneana” (J Nat Prod, 2007).
